Published values pooled from the literature.
Lines come from different studies, so protocols differ. Values after ≈ are worked out from the molar mass of the structure shown.

SMILES	tested on	effect on	technique	strain	time	quantity	value
CN(C)[C@@H]1C(O)=C(C(N)=O)C(=O)[C@@]2(O)C(O)=C3C(=O)c4c(O)c(-c5ccccc5)nc(Cl)c4C[C@H]3C[C@@H]12.Cl	Enterobacter cloacae	microbial growth	broth dilution	ATCC13047		MIC	> 32 µg/mL
C/C=C(\C)c1cc(OC(=O)c2c(O)c(C)c(O)c(Cl)c2/C(C)=C/C)c(C)c(O)c1C(=O)O	Enterococcus gallinarum	microbial growth	broth dilution	GALLINARUM		MIC	64 µg/mL (≈ 139 µM)
O=C(O)c1cn(C2CC2)c2cc(N3CCNCC3)c(F)cc2c1=O	Serratia marcescens	microbial growth		DSM30121		MIC	0.5 µg/mL (≈ 1.51 µM)
CN(C)c1ccc(O)c2c1C[C@H]1C[C@H]3[C@H](N(C)C)C(O)=C(C(N)=O)C(=O)[C@@]3(O)C(O)=C1C2=O	Enterobacter cloacae	microbial growth	broth dilution	ATCC13047		MIC	2 µg/mL (≈ 4.37 µM)
C=CCn1c(-c2ccc(Cl)cc2)nc2ccc(C)cc21	human Rhabdomyosarcoma cell	cell growth or viability	MTT			IC50	48.8 µM
CC(C)Oc1c(NC(=O)c2ccc(NC(=O)[C@H](CC(N)=O)NC(=O)c3ccc(NC(=O)c4ccc(C#N)cn4)cc3)cc2)ccc(C(=O)Nc2ccc(C(=O)O)cc2)c1O	Serratia marcescens	microbial growth		DSM30121		MIC	> 64 µg/mL
Cc1ccc2nc(-c3cccc([N+](=O)[O-])c3)[nH]c2c1	human Rhabdomyosarcoma cell	cell growth or viability	MTT		48 h	IC50	93.3 µM
CC1(C)S[C@@H]2[C@H](NC(=O)[C@H](N)c3ccccc3)C(=O)N2[C@H]1C(=O)O	Enterococcus gallinarum	microbial growth	broth dilution	GALLINARUM		MIC	8 µg/mL (≈ 22.9 µM)
CC(=O)O[C@H]1C(=O)[C@@]2(C)[C@H]([C@H](OC(=O)c3ccccc3)[C@]3(O)C[C@H](OC(=O)[C@H](O)[C@@H](NC(=O)c4ccccc4)c4ccccc4)C(C)=C1C3(C)C)[C@]1(OC(C)=O)CO[C@@H]1C[C@@H]2O	human Rhabdomyosarcoma cell	cell growth or viability	MTT			IC50	6.13 µM
CN(C)[C@@H]1C(O)=C(C(N)=O)C(=O)[C@@]2(O)C(O)=C3C(=O)c4c(O)c(N)nc(Cl)c4C[C@H]3C[C@@H]12	Enterobacter cloacae	microbial growth	broth dilution	ATCC13047		MIC	1 µg/mL (≈ 2.15 µM)
